# Source: PubChem
# An excerpt weighted towards active compounds, which were near 3.3% of everything screened.
# SENP8 block-1: SENP8 protease inhibitors, primary screen, biochemical, luminescence; Sentrin-specific protease 8 (Homo sapiens), Q96LD8; purified SENP8, Z-RLRGG-aminoluciferin cleavage; inhibition, % at 10 µM; 1.2% of 330,000 active; AID 2540, 2010; in the data active means inhibition above about 50%
# SENP8 block-2: human SENP8 protease inhibitors, primary screen, biochemical, fluorescence, Nedd8 protein substrate, uHTS | Sentrin-specific protease 8 (Homo sapiens), Q96LD8 | recombinant SENP8 | inhibition, % at 20 µM | 0.64% of 360,000 active | AID 602440, 2012; in the data active means inhibition mostly above about 40%, no sharp cut-off; inactive means mostly below about 27%
# SENP6 block: SENP6 protease inhibitors, primary screen, biochemical, luminescence, uHTS | Sentrin-specific protease 6 (Homo sapiens), Q9GZR1 | Recombinant SENP6 catalytic domain, aminoluciferin luminescence | inhibition, % at 10 µM | 1.8% of 330,000 active | AID 2599, 2010;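 active means inhibition above about 50% at the single tested dose, limit read from the data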;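 further: plate controls were DMSO wells with enzyme for no effect and DMSO wells lacking enzyme for full effect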
# SENP7 inh: SENP7 protease inhibitors, primary screen, biochemical, luminescence, uHTS; Sentrin-specific protease 7 (Homo sapiens), Q9BQF6; recombinant SENP7, Z-RLRGG-aminoluciferin luminescence, 40 min; inhibition, % at 5 µM; 1.5% of 330,000 active;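 active means inhibition above about 50% at the single test dose, limit read from the data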;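 further: plate controls were DMSO with enzyme for no effect and no enzyme buffer wells for full effect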
# SENP1 inh: human SENP1 catalytic domain inhibitors, primary screen, biochemical, FRET, uHTS. recombinant SENP1 catalytic domain, CyPet-SUMO1-YPet FRET cleavage. inhibition, % at 10 µM. 0.21% of 360,000 active. AID 624204, 2012;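 active means inhibition at least 30% at 10 µM, raw YFP signal under a set limit, fluorescence ratio 0.5 to 1.5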;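 further: 0% = enzyme with DMSO and 100% = no enzyme wells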
#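 Test system: hSENP1 catalytic domain, recombinant; Amount: 20 pM final SENP1 enzyme; Medium: Tris pH 8 buffer plus EDTA, NaCl, BME, BSA, NP40, catalase; Schedule: 50 min enzyme reaction, room temperature, light-protected; Technique: FRET fluorescence in CFP and YFP emission channels; Controls: no-enzyme wells low, DMSO-plus-enzyme wells high control.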
# CendR NRP1 mod: modulators of CendR peptide binding to NRP-1, primary screen, biochemical, fluorescence polarization, uHTS; FAM-RPARPAR peptide binding to NRP-1; inhibition, % at 25 µM; 0.85% of 360,000 active;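 active means inhibition or corrected inhibition above about 18%, plus a signal ratio from 0.5 to 1.5, limit read from the data, passing the limit was not always enough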
# SENP8 confirm: SENP8 protease inhibitors, retest, confirmation, biochemical, luminescence, single concentration; shares compounds with SENP7 inh; Recombinant SENP8, Z-RLRGG-aminoluciferin luminescence, 60 min; inhibition, % at 12.5 µM; 40% of 6,200 active; AID 488912, 2010;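 active means mean inhibition across replicates above about 50%, limit read from the data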
# SENP6 confirm: SENP6 protease inhibitors, confirmation, biochemical, luminescence, single concentration; inhibition, % at 12.5 µM; shares compounds with SENP7 inh; AID 488915, 2010; recombinant SENP6, Z-RLRGG-aminoluciferin luminescence; 58% of 6,200 active
# SENP7 confirm: SENP7 protease inhibitors, retest, confirmation, biochemical, luminescence, single concentration; shares compounds with SENP7 inh; recombinant SENP7, Z-RLRGG-aminoluciferin luminescence, 40 min; inhibition, % at 12.5 µM; 69% of 6,200 active; AID 488917, 2010
# Casp3 SENP sel: caspase-3 protease inhibitors, confirmation, selectivity assay for SENP inhibitor project, biochemical, single concentration; shares compounds with SENP7 inh; AID 488918, 2010; purified caspase-3, Z-DEVD-aminoluciferin luminescence, 60 min; inhibition, % at 12.5 µM; 60% of 6,200 active;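 active means mean inhibition above about 50%, limit read from the data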;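 further: plate controls were enzyme with DMSO for no effect and wells without caspase-3 for full effect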
# SENP luc ctr: counter-screen for SENP inhibitors: luminescence interference; shares compounds with SENP7 inh; Pre-incubated SENP8/Z-RLRGG-aminoluciferin, luciferase luminescence interference; inhibition, % at 12.5 µM; 39% of 6,200 active; AID 488919;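 active means mean inhibition above about 50% when retested at one dose, limit read from the data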;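 further: plate controls were DMSO wells with completed reaction for no effect and substrate without enzyme for full effect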
# An asterisk follows results filed as active; i = inactive; / = no result given.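 How the source made its calls, unless noted: active means mean inhibition above about 50% in the one-dose retest (limit read from the data); inactive means the rest.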
SMILES,SENP8 block-1,SENP8 block-2,SENP6 block,SENP7 inh,SENP1 inh,CendR NRP1 mod,SENP8 confirm,SENP6 confirm,SENP7 confirm,Casp3 SENP sel,SENP luc ctr
O=c1[nH]c(=S)[nH]c(O)c1N=Nc1ccc(OC(F)F)cc1,92*,27,94*,93*,8,-9,91*,92*,88*,96*,44
Oc1cc(O)cc(/C=C/c2ccc(O)cc2O)c1,46,-499,70*,40,-3,4,62*,62*,87*,59*,77*
CCOC(=O)CNC(=O)N1Cc2ccccc2-n2nncc2C1,/,25,/,/,1,-2,/,/,/,/,/
CCN1C[C@]2(OC(=O)c3ccccc3NC(C)=O)CCC(OC)C34C5C[C@H]6C(OC)[C@]5(O)[C@](O)(C[C@@H]6OC)C(C[C@@H]32)[C@H]14 (stereo partly drawn),1,-14,-14,-5,3,-4,/,/,/,/,/
CC(C)CCNC(=O)c1c(N)n(CC2CCCO2)c2nc3ccccc3nc12 (stereo not drawn),79*,-258,82*,74*,-19,-5,17,48,35,4,5
C=CCc1cc(OC)c2c(c1)OCO2,4,22,-4,-3,0,2,/,/,/,/,/
O=c1[nH]c(O)c(N=Nc2ccc3c(c2)OCCO3)c(=O)[nH]1,-14,-25,19,1,39*,-48,/,/,/,/,/
O=C(O)c1cccc2c1NC(c1cccc([N+](=O)[O-])c1)C1CC(Sc3ccccc3[N+](=O)[O-])C(Cl)C21 (stereo not drawn),8,31,16,3,3,-49,/,/,/,/,/
COC(=O)C1=C(c2cc3ccccc3s2)C[C@@H]2CC[C@H]1N2C,7,5,-5,2,-1,22*,/,/,/,/,/
COCCCn1c(N)c(C(=O)NCc2ccco2)c2nc3ccccc3nc21,90*,/,93*,87*,/,/,15,26,17,-1,-1
COc1cc2c(cc1O)[C@@H]1Cc3ccc(OC)c(O)c3CN1CC2,64*,80*,74*,49,-3,11,10,29,17,6,4
COc1ccc(OC)c(C(O)C(C)N)c1 (stereo not drawn),7,8,6,3,1,19*,/,/,/,/,/
Nc1c2c(nc3sc4c(c13)CCCCC4)CCCC2,35,13,54*,19,1,-13,42,34,67*,46,17
CC(C)C[C@@H]1COc2cccc(N3CCN(C)CC3)c2S(=O)(=O)N1,/,26,/,/,0,2,/,/,/,/,/
CCC(C)c1cnc(CC(C)C)c(=O)n1O (stereo not drawn),/,4,/,/,-15,-3,/,/,/,/,/
O=c1[nH]c(O)c(N=Nc2ccc(S(=O)(=O)N3CCOCC3)cc2)c(=O)[nH]1,-1,15,-6,3,-10,-9,/,/,/,/,/
CCN(CC)C(=O)c1ccc2c(c1)C1C(Cl)C(Sc3ccccc3[N+](=O)[O-])CC1C(C(=O)O)N2 (stereo not drawn),14,44*,12,6,-7,46*,/,/,/,/,/
O=c1[nH]c(=S)[nH]c(O)c1N=Nc1ccc(S(=O)(=O)N2CCOCC2)cc1,-11,35,-14,0,-3,-5,/,/,/,/,/
Cc1cc2c(C(C)C)c(O)c(O)c(C=O)c2c(O)c1-c1c(C)cc2c(C(C)C)c(O)c(O)c(C=O)c2c1O,/,39*,/,/,3,-65,/,/,/,/,/
Cc1ccc(C(O)(C(=O)OC(C)C)C(O)c2ccccc2)cc1 (stereo not drawn),/,15,/,/,3,-6,/,/,/,/,/
CCC(C)NC(=O)c1c(N)n(CC2CCCO2)c2nc3ccccc3nc12 (stereo not drawn),83*,-270,88*,72*,-20,6,7,41,34,9,6
Cc1cc(C(=O)CS(=O)(=O)c2ccccc2)cc(C)c1OC(=O)N(C)C,37,10,54*,45,2,2,44,41,78*,79*,36
COc1ccc(C[C@@H]2c3cc(O)c(OC)cc3CCN2C)cc1O,-3,9,-4,-6,0,-6,/,/,/,/,/
CCOC(=O)[C@]12Cc3cc4ccccc4cc3[C@H]1N(Cc1ccccc1)C(=O)c1cc(OC)ccc12,/,7,/,/,1,10,/,/,/,/,/
O=C(NCC1=C(c2ccc3ccccc3c2)C[C@@H]2CC[C@H]1N2Cc1ccco1)c1ccc([N+](=O)[O-])cc1,/,10,/,/,1,-1,/,/,/,/,/
CCOC(=O)[C@]12Cc3c(cc(OC)c(OC)c3OC)[C@H]1N(C(C)C)C(=O)c1cc(OC)ccc12,/,3,/,/,-1,4,/,/,/,/,/
Cc1ccc(S(=O)(=O)CC(=O)c2cc(C)c(OC(=O)N(C)C)c(C)c2)cc1,-6,10,5,3,-1,-1,/,/,/,/,/
NS(=O)(=O)c1ccc(N=Nc2c(O)[nH]c(=S)[nH]c2=O)cc1,-9,26,33,11,-5,-9,/,/,/,/,/
C[C@]1(O)CCC2C3CC[C@H]4C[C@@H](OC(=O)[C@@H](N)CCCCN)CC[C@]4(C)C3CC[C@@]21C (stereo partly drawn),/,18,/,/,1,-5,/,/,/,/,/
Cc1cc(C=C2C(=O)NC(=O)NC2=O)c(C)n1-c1ccc2c(c1)OCO2,-9,-13,-18,-5,-9,-79,/,/,/,/,/
